Source: paper PMC5089614 (British Journal of Clinical Pharmacology, 2016)

Assays:
[1] = Safety/tolerability: adverse events graded by NCI CTCAE v4.03; format: in vivo, human
Procedure, shortened: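 Solid tumour patients got oral test compound by hepatic group: normal 4 mg, moderate 2.3 mg, severe 1.5 mg. Dosing continued in a second part, with escalation allowed up to 4 mg. AEs were monitored from first dose until 30 days after the last dose and graded by CTCAE v4.03. Safety population was all patients with ≥1 dose. Investigators assigned relatedness.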

[2] = cited from earlier work
[3] = severe impairment 1.5 mg (n = 20)

CC(C)C[C@H](NC(=O)CNC(=O)c1cc(Cl)ccc1Cl)B(O)O [ixazomib]
Hyperkalaemia, any-grade TEAE ([1]; normal function 4 mg (n = 13)): 1 (8) n (%)
Hypotension, any-grade TEAE ([1]; normal function 4 mg (n = 13)): 0 n (%)
Hypotension, grade ≥3 TEAE ([1]; normal function 4 mg (n = 13)): 0 n (%)
Insomnia, any-grade TEAE ([1]; normal function 4 mg (n = 13)): 3 (23) n (%)
Leukocytosis, grade ≥3 TEAE ([1]; normal function 4 mg (n = 13)): 0 n (%)
Nausea, any-grade TEAE ([1]; normal function 4 mg (n = 13)): 9 (69) n (%)
Peripheral oedema, any-grade TEAE ([1]; normal function 4 mg (n = 13)): 2 (15) n (%)
Pyrexia, any-grade TEAE ([1]; normal function 4 mg (n = 13)): 1 (8) n (%)
Upper abdominal pain, any-grade TEAE ([1]; normal function 4 mg (n = 13)): 2 (15) n (%)
Vomiting, any-grade TEAE ([1]; normal function 4 mg (n = 13)): 7 (54) n (%)
incidence of drug-related grade ≥3 AEs ([1]; normal hepatic function, 4 mg): 23%
incidence of peripheral neuropathy (PN) ([1]; one patient, grade 2, treatment-related, history of neuropathy): 2%
patients with rash-related AEs ([1]; seven events in total, all grade 1 or 2, none serious): Five
on-study deaths, number ([1]; severe hepatic impairment group): eight
incidence of drug-related grade ≥3 AEs ([1]; severe hepatic impairment, 1.5 mg): 5%
Abdominal pain, any-grade TEAE [1, 3]: 2 (10) n (%)
Acute renal failure, any-grade TEAE [1, 3]: 6 (30) n (%)
Acute renal failure, grade ≥3 TEAE [1, 3]: 5 (25) n (%)
Anaemia, any-grade TEAE [1, 3]: 3 (15) n (%)
Anaemia, grade ≥3 TEAE [1, 3]: 2 (10) n (%)
Any-grade AE [1, 3]: 20 (100) n (%)
Ascites, any-grade TEAE [1, 3]: 3 (15) n (%)
Ascites, grade ≥3 TEAE [1, 3]: 2 (10) n (%)
Back pain, any-grade TEAE [1, 3]: 3 (15) n (%)
Cough, any-grade TEAE [1, 3]: 3 (15) n (%)
Decreased appetite, any-grade TEAE [1, 3]: 1 (5) n (%)
Dehydration, any-grade TEAE [1, 3]: 3 (15) n (%)
Dehydration, grade ≥3 TEAE [1, 3]: 2 (10) n (%)
Diarrhoea, any-grade TEAE [1, 3]: 1 (5) n (%)
Dyspnoea, any-grade TEAE [1, 3]: 4 (20) n (%)
Fatigue, any-grade TEAE [1, 3]: 5 (25) n (%)
Fatigue, grade ≥3 TEAE [1, 3]: 1 (5) n (%)
Grade ≥3 AE [1, 3]: 18 (90) n (%)
Hyperbilirubinaemia, any-grade TEAE [1, 3]: 5 (25) n (%)
Hyperbilirubinaemia, grade ≥3 TEAE [1, 3]: 5 (25) n (%)
Hyperkalaemia, any-grade TEAE [1, 3]: 2 (10) n (%)
Hypotension, any-grade TEAE [1, 3]: 4 (20) n (%)
Hypotension, grade ≥3 TEAE [1, 3]: 2 (10) n (%)
Insomnia, any-grade TEAE [1, 3]: 1 (5) n (%)
Leukocytosis, grade ≥3 TEAE [1, 3]: 2 (10) n (%)
Nausea, any-grade TEAE [1, 3]: 5 (25) n (%)
Peripheral oedema, any-grade TEAE [1, 3]: 4 (20) n (%)
Pyrexia, any-grade TEAE [1, 3]: 4 (20) n (%)
Upper abdominal pain, any-grade TEAE [1, 3]: 2 (10) n (%)
Vomiting, any-grade TEAE [1, 3]: 4 (20) n (%)
Abdominal pain, any-grade TEAE ([1]; total (N = 48)): 6 (13) n (%)
Acute renal failure, any-grade TEAE ([1]; total (N = 48)): 7 (15) n (%)
Acute renal failure, grade ≥3 TEAE ([1]; total (N = 48)): 6 (13) n (%)
Anaemia, any-grade TEAE ([1]; total (N = 48)): 8 (17) n (%)
Anaemia, grade ≥3 TEAE ([1]; total (N = 48)): 4 (8) n (%)
Any-grade AE ([1]; total (N = 48)): 48 (100) n (%)
Ascites, any-grade TEAE ([1]; total (N = 48)): 6 (13) n (%)
Ascites, grade ≥3 TEAE ([1]; total (N = 48)): 4 (8) n (%)
Back pain, any-grade TEAE ([1]; total (N = 48)): 5 (10) n (%)
Cough, any-grade TEAE ([1]; total (N = 48)): 6 (13) n (%)
Decreased appetite, any-grade TEAE ([1]; total (N = 48)): 10 (21) n (%)
Dehydration, any-grade TEAE ([1]; total (N = 48)): 8 (17) n (%)
Dehydration, grade ≥3 TEAE ([1]; total (N = 48)): 4 (8) n (%)
Diarrhoea, any-grade TEAE ([1]; total (N = 48)): 6 (13) n (%)
Dyspnoea, any-grade TEAE ([1]; total (N = 48)): 11 (23) n (%)
Fatigue, any-grade TEAE ([1]; total (N = 48)): 15 (31) n (%)
Fatigue, grade ≥3 TEAE ([1]; total (N = 48)): 4 (8) n (%)
Grade ≥3 AE ([1]; total (N = 48)): 37 (77) n (%)
Hyperbilirubinaemia, any-grade TEAE ([1]; total (N = 48)): 10 (21) n (%)
Hyperbilirubinaemia, grade ≥3 TEAE ([1]; total (N = 48)): 10 (21) n (%)
Hyperkalaemia, any-grade TEAE ([1]; total (N = 48)): 5 (10) n (%)
Hypotension, any-grade TEAE ([1]; total (N = 48)): 5 (10) n (%)
Hypotension, grade ≥3 TEAE ([1]; total (N = 48)): 3 (6) n (%)
Insomnia, any-grade TEAE ([1]; total (N = 48)): 6 (13) n (%)
Leukocytosis, grade ≥3 TEAE ([1]; total (N = 48)): 3 (6) n (%)
Nausea, any-grade TEAE ([1]; total (N = 48)): 18 (38) n (%)
Peripheral oedema, any-grade TEAE ([1]; total (N = 48)): 15 (31) n (%)
Pyrexia, any-grade TEAE ([1]; total (N = 48)): 7 (15) n (%)
Upper abdominal pain, any-grade TEAE ([1]; total (N = 48)): 5 (10) n (%)
Vomiting, any-grade TEAE ([1]; total (N = 48)): 13 (27) n (%)
half-life ([2]; after oral dosing): 96 to 220 h
renal clearance [2]: 0 to 0.51 L/h
median time to reach peak concentration (T max) ([2]; clinical studies): 0.5 to 2.0 h
effect of mild hepatic impairment on PK ([2]; population PK analysis, cancer patients, NCI ODWG criteria): no clinically relevant PK changes
effect of mild and moderate renal impairment on PK ([2]; population PK analysis, creatinine clearance ≥30 ml min^−1): did not alter ixazomib PK
